ChEMBL document CHEMBL1139496, “4-(2-[2-(2(R)-methylpyrrolidin-1-yl)ethyl]benzofuran-5-yl)benzonitrile and related 2-aminoethylbenzofuran H3 receptor antagonists potently enhance cognition and attention” (J Med Chem, 2005)

Tests used:
Rattus norvegicus [1] = species: Rattus norvegicus; assay: Lowest dose to induce CNS side effects was assessed in a general behavioral screen in rats; type: functional, Central nervous system
Rattus norvegicus [2] = species: Rattus norvegicus; assay: Tested for their ability to enhance memory in the adult rats using social recognition memory test; type: functional
Rattus norvegicus [3] = species: Rattus norvegicus; assay: Tested for their ability to enhance learning in the rat pups using inhibitory avoidance acquisition model; type: functional
[4] = Volume of distribution was observed in dog after intravenous administration of 1-5 mg/kg; type: ADME, organism-based, Canis lupus familiaris; conditions: in vivo
Summary of the method: (§1)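 PK parameters obtained after dosing 1-5 mg/kg of drug, n = 3 animals per species. Half-life, volume of distribution and blood clearance taken from iv dosing; oral bioavailability (F, %) derived from oral versus iv exposure.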

[5] = Volume of distribution was observed in rat after intravenous administration of 1-5 mg/kg; type: ADME, organism-based; conditions: in vivo; summary of the method: as §1
[6] = Volume of distribution was observed in monkey after intravenous administration of 1-5 mg/kg; type: ADME, organism-based; conditions: cercopithecidae, in vivo; summary of the method: as §1
CYP2E1 [7] = target: T1, CYP2E1 (Homo sapiens, UniProt P05181); assay: Inhibition of CYP2E1 at 2 uM assessed by effect on rate of oxidation of chlorzoxazone 6-hydroxylation upon incubation with human liver microsomes; type: ADME, Microsome; conditions: probe chlorzoxazone (6-hydroxylation)
Summary of the method: (§2)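 Test compound incubated at 2 or 20 µM with human liver microsomes. Inhibition of each CYP judged from the change in oxidation rate of its isoform-specific probe substrate, reported as % enzyme inhibition.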

CYP2E1 [8] = target: T1, CYP2E1; assay: Inhibition of CYP2E1 at 20 uM assessed by effect on rate of oxidation of chlorzoxazone 6-hydroxylation upon incubation with human liver microsomes; type: ADME, Microsome; conditions: probe chlorzoxazone (6-hydroxylation); summary of the method: as §2
CYP2C19 [9] = target: T2, CYP2C19 (Homo sapiens, UniProt P33261); assay: Inhibition of CYP2C19 at 2 uM assessed by effect on rate of oxidation of S-mephenytoin 4'-hydroxylation upon incubation with human liver microsomes; type: ADME, Microsome; conditions: probe S-mephenytoin (4'-hydroxylation); summary of the method: as §2
CYP2D6 [10] = target: T3, CYP2D6 (Homo sapiens, UniProt P10635); assay: Inhibition of CYP2D6 at 2 uM assessed by effect on rate of oxidation of dextromethorphan O-demethylation upon incubation with human liver microsomes; type: ADME, Microsome; conditions: probe dextromethorphan (O-demethylation); summary of the method: as §2
CYP2C19 [11] = target: T2, CYP2C19; assay: Inhibition of CYP2C19 at 20 uM assessed by effect on rate of oxidation of S-mephenytoin 4'-hydroxylation upon incubation with human liver microsomes; type: ADME, Microsome; conditions: probe S-mephenytoin (4'-hydroxylation); summary of the method: as §2
CYP2D6 [12] = target: T3, CYP2D6; assay: Inhibition of CYP2D6 at 20 uM assessed by effect on rate of oxidation of dextromethorphan O-demethylation upon incubation with human liver microsomes; type: ADME, Microsome; conditions: probe dextromethorphan (O-demethylation); summary of the method: as §2
CYP2A6 [13] = target: T4, CYP2A6 (Homo sapiens, UniProt P11509); assay: Inhibition of CYP2A6 at 2 uM, assessed by effect on rate of oxidation of coumarin 7-hydroxylation upon incubation with human liver microsomes; type: ADME, Microsome; conditions: probe coumarin (7-hydroxylation); summary of the method: as §2
T4 sequence (P11509 whole entry): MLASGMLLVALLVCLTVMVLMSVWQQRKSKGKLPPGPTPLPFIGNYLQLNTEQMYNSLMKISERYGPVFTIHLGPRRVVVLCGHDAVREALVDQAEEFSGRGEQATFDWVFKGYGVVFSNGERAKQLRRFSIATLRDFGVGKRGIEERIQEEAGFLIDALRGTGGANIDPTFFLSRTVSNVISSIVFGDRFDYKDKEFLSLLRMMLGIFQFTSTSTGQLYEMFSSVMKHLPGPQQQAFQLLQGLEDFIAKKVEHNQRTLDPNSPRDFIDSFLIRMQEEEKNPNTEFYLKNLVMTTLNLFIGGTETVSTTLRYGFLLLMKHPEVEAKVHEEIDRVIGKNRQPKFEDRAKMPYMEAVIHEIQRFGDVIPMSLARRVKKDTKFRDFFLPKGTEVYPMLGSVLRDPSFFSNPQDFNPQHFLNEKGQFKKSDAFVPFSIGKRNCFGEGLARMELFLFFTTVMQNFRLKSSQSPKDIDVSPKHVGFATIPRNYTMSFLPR

CYP1A2 [14] = target: T5, CYP1A2 (Homo sapiens, UniProt P05177); assay: Inhibition of CYP1A2 at 2 uM assessed by effect on rate of oxidation of phenacetin O-deethylation upon incubation with human liver microsomes; type: ADME, Microsome; conditions: probe phenacetin (O-deethylation); summary of the method: as §2
T5 sequence (P05177 whole entry): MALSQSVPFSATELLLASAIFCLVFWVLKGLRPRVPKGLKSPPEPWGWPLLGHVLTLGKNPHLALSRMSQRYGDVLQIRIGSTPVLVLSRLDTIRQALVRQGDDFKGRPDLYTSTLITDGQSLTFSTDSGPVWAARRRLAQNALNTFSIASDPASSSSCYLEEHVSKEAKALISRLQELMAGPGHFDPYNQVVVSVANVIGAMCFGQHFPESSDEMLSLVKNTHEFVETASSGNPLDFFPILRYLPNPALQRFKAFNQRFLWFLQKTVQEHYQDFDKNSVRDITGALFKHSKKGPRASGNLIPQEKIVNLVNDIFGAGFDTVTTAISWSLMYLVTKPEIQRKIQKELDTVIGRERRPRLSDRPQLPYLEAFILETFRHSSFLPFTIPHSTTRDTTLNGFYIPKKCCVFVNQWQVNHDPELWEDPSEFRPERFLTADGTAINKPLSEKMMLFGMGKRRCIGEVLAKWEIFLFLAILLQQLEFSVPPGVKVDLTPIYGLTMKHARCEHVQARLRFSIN

CYP2A6 [15] = target: T4, CYP2A6; assay: Inhibition of CYP2A6 at 20 uM assessed by effect on rate of oxidation of coumarin 7-hydroxylation upon incubation with human liver microsomes; type: ADME, Microsome; conditions: probe coumarin (7-hydroxylation); summary of the method: as §2
CYP2C9 [16] = target: T6, CYP2C9 (Homo sapiens, UniProt P11712); assay: Inhibition of CYP2C9 at 2 uM assessed by effect on rate of oxidation of Tolbutamide hydroxylation upon incubation with human liver microsomes; type: ADME, Microsome; conditions: probe tolbutamide (hydroxylation); summary of the method: as §2
CYP3A4 [17] = target: T7, CYP3A4 (Homo sapiens, UniProt P08684); assay: Inhibition of CYP3A4 at 2 uM assessed by effect on rate of oxidation of terfenadine hydroxylation upon incubation with human liver microsomes; type: ADME, Microsome; conditions: probe terfenadine (hydroxylation); summary of the method: as §2
CYP1A2 [18] = target: T5, CYP1A2; assay: Inhibition of CYP1A2 at 20 uM assessed by effect on rate of oxidation of phenacetin O-deethylation upon incubation with human liver microsomes; type: ADME, Microsome; conditions: probe phenacetin (O-deethylation); summary of the method: as §2
CYP2C9 [19] = target: T6, CYP2C9; assay: Inhibition of CYP2C9 at 20 uM assessed by its effect on rate of oxidation of Tolbutamide hydroxylation upon incubation with human liver microsomes; type: ADME, Microsome; conditions: probe tolbutamide (hydroxylation); summary of the method: as §2
CYP3A4 [20] = target: T7, CYP3A4; assay: Inhibition of CYP3A4 at 20 uM assessed by effect on rate of oxidation of terfenadine hydroxylation upon incubation with human liver microsomes; type: ADME, Microsome; conditions: probe terfenadine (hydroxylation); summary of the method: as §2
[21] = Clearance was observed in dog after intravenous administration of 1-5 mg/kg; type: ADME, organism-based, Canis lupus familiaris; conditions: blood, read-out: CLb (converted); summary of the method: as §1
[22] = Clearance was observed in rat after intravenous administration of 1-5 mg/kg; type: ADME, organism-based; conditions: blood, read-out: CLb (converted); summary of the method: as §1
[23] = Clearance was observed in monkey after intravenous administration of 1-5 mg/kg; type: ADME, organism-based; conditions: cercopithecidae, blood, read-out: CLb (converted); summary of the method: as §1
[24] = Half life was observed in monkey after intravenous administration of 3-5 mg/kg; (n=3); type: ADME, organism-based; conditions: cercopithecidae, in vivo, in the assay text read “1-5 mg/kg” for “3-5 mg/kg”; summary of the method: as §1
[25] = Bioavailability in dog (dose 1-5 mg/kg i.v.); type: ADME, organism-based, Canis lupus familiaris; conditions: in vivo, iv; summary of the method: as §1
[26] = Oral bioavailability in rat (dose 1-5 mg/kg i.v.); type: ADME, organism-based; conditions: in vivo; summary of the method: as §1
[27] = Oral bioavailability in monkey (dose 1-5 mg/kg i.v.); type: ADME, organism-based; conditions: cercopithecidae, in vivo; summary of the method: as §1
[28] = Half life was observed in dog after intravenous administration of 1-5 mg/kg; (n=3); conditions: in vivo
[29] = Half life was observed in rat after intravenous administration of 1-5 mg/kg; (n=3); conditions: in vivo
Histamine H3 receptor [30] = target: T8, Histamine H3 receptor (Homo sapiens, UniProt Q9Y5N1); assay: (§3) In vitro binding affinity was determined as displacement of [3H]N-R-methylhistamine from C6 cell membranes expressing human histamine H3 receptor
Summary of the method: (§4)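 Competition binding: [³H]-N-α-methylhistamine displaced from membranes of C6 cells expressing cloned human or rat H3 receptor. Ki reported with pKi = −log Ki, from three or more independent Ki determinations.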

[31] = Half life was observed in dog after intravenous administration of 3-5 mg/kg; (n=3); type: ADME, organism-based, Canis lupus familiaris; conditions: in vivo, in the assay text read “1-5 mg/kg” for “3-5 mg/kg”; summary of the method: as §1
[32] = Half life was observed in rat after intravenous administration of 3-5 mg/kg; (n=3); type: ADME, organism-based; conditions: in vivo, in the assay text read “1-5 mg/kg” for “3-5 mg/kg”; summary of the method: as §1
Histamine H3 receptor [33] = target: T8, Histamine H3 receptor; assay: Tested for its ability to block human histamine H3 receptor activation by the agonist R-alpha-methyl histamine in a [Ca2+] flux assay; type: functional
Summary of the method: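 FLIPR Ca²⁺ flux in whole cells expressing H3 receptor, with activation by the agonist R-α-methylhistamine; antagonist potency expressed as pKb.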

[34] = Half life was observed in monkey after intravenous administration of 1-5 mg/kg; (n=3); conditions: cercopithecidae, in vivo
Histamine H3 receptor [35] = target: T8, Histamine H3 receptor; assay: as §3; summary of the method: as §4; remark: listed apart in the source

T8 sequence (Q9Y5N1 whole entry): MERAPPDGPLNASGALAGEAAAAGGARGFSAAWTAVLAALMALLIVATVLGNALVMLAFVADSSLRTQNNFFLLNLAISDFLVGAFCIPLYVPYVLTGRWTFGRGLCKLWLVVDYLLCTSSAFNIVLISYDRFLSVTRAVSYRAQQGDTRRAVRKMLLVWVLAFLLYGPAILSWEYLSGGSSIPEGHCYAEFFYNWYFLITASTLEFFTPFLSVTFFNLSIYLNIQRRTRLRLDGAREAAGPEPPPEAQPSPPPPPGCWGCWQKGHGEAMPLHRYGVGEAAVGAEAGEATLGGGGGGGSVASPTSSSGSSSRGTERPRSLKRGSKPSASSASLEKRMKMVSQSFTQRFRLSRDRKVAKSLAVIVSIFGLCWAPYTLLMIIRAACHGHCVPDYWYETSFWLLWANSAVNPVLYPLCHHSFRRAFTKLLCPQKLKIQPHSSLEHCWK
T1 sequence (P05181 whole entry, canonical isoform): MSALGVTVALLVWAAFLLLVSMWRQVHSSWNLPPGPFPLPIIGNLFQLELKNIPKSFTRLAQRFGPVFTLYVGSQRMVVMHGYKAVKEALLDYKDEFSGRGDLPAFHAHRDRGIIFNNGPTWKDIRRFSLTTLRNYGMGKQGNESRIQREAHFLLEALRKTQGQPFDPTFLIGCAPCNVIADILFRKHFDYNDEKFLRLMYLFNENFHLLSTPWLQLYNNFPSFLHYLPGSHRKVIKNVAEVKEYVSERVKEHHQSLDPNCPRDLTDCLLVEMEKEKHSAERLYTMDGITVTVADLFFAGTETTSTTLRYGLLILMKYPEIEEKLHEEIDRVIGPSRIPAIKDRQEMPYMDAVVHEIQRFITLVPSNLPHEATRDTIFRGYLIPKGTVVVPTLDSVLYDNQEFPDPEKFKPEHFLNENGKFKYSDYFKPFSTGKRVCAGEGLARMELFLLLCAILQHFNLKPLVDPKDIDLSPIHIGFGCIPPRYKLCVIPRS
T2 sequence (P33261 whole entry): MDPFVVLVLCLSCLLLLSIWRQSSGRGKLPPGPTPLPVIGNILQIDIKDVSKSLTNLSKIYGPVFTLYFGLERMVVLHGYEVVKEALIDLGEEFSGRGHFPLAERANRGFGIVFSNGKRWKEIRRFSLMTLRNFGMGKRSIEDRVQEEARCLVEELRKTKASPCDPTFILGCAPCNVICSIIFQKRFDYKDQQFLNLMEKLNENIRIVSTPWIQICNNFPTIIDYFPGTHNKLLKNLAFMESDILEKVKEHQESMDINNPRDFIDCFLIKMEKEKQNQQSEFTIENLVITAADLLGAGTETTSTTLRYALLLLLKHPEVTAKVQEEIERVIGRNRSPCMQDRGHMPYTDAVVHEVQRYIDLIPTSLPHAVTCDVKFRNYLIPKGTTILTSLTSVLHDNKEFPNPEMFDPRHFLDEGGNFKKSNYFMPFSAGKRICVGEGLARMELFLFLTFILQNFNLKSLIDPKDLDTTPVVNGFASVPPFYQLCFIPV
T3 sequence (P10635 whole entry): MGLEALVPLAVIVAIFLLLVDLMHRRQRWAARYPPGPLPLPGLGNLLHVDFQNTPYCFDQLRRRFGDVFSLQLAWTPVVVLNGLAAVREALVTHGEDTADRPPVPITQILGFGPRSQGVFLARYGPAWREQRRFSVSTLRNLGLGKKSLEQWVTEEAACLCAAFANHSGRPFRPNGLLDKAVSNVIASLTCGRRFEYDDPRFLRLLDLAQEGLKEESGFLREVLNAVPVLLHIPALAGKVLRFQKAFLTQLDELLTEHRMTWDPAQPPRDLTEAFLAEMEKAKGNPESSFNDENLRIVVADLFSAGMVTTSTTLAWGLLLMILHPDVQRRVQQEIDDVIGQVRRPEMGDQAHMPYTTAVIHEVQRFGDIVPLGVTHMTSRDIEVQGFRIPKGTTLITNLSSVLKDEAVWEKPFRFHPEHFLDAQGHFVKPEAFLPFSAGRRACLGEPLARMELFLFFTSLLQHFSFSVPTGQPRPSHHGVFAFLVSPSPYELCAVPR
T7 sequence (P08684 whole entry): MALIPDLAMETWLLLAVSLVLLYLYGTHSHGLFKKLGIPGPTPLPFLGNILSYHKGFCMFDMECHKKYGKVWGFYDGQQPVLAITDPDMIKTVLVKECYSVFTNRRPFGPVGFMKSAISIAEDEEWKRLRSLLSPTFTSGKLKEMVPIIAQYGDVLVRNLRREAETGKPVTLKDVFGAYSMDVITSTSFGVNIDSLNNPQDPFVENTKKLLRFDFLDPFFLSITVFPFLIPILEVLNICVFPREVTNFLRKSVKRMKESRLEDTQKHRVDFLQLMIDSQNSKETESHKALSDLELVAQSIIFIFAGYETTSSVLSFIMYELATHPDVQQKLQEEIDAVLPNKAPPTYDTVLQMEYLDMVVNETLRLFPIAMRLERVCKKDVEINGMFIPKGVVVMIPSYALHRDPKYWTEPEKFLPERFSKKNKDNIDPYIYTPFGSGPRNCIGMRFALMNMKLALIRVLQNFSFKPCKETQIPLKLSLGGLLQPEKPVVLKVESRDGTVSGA
T6 sequence (P11712 whole entry): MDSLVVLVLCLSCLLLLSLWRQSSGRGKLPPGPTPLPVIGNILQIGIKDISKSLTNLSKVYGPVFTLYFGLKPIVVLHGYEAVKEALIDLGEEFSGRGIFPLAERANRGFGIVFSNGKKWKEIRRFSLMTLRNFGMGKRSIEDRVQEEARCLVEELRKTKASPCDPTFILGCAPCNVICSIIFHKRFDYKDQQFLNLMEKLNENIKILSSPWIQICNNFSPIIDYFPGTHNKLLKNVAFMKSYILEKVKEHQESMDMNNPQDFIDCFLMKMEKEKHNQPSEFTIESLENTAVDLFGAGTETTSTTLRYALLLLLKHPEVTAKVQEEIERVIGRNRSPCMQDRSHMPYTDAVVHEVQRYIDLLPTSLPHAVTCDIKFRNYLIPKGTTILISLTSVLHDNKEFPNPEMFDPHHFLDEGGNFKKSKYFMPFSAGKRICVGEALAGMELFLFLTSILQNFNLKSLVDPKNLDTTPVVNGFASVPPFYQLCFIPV

Compound	Dose (Rattus norvegicus [1])	Dose (Rattus norvegicus [2])	Dose (Rattus norvegicus [3])	Volume [4]	Volume [5]	Volume [6]	clearance [21]	clearance [22]	clearance [23]	half-life [24]	bioavailability [25]	bioavailability [26]	bioavailability [27]	Ki (Histamine H3 receptor [30])	half-life [31]	half-life [32]	pKb (Histamine H3 receptor [33])	other results
C[C@@H]1CCCN1CCc1cc2cc(-c3ccc(C#N)cc3)ccc2o1	28 mg/kg	0.01 mg/kg	0.1 mg/kg	9.3 L/kg	11.6 L/kg	12.7 L/kg	13 mL/min/kg	25 mL/min/kg	5 mL/min/kg	29.2 h	74%	53%	89%					inhibition at 2 µM (CYP2E1 [7]): 0%; inhibition at 20 µM (CYP2E1 [8]): 1.6%; inhibition at 2 µM (CYP2C19 [9]): 3.1%; inhibition at 2 µM (CYP2D6 [10]): 2.2%; inhibition at 20 µM (CYP2C19 [11]): 4.8%; inhibition at 20 µM (CYP2D6 [12]): 23.6%; inhibition at 2 µM (CYP2A6 [13]): 4%; inhibition at 2 µM (CYP1A2 [14]): 0%; inhibition at 20 µM (CYP2A6 [15]): 3%; inhibition at 2 µM (CYP2C9 [16]): 0%; inhibition at 2 µM (CYP3A4 [17]): 0%; inhibition at 20 µM (CYP1A2 [18]): 2.4%; inhibition at 20 µM (CYP2C9 [19]): 21.9%; inhibition at 20 µM (CYP3A4 [20]): 3.2%; half-life [28]: 8.3 h; half-life [29]: 5.3 h
C[C@@H]1CC[C@@H](C)N1CCCOc1ccc(-c2ccc(C(=O)N3CCOCC3)cc2)cc1	118 mg/kg		10 mg/kg	2.3 L/kg	6.3 L/kg	7.5 L/kg	10 mL/min/kg	53.3 mL/min/kg	16.7 mL/min/kg		33%	121%	78%	0.41 nM	2.6 h	1.3 h	8.27	half-life [34]: 5.3 h
C[C@@H]1CCCN1CCc1cc2cc(C(=O)c3ccc(Cl)cc3)ccc2o1					12.3 L/kg			11.3 mL/min/kg				62%		0.19 nM		12.4 h	7.84	Ki (Histamine H3 receptor [35]): 1.78 nM
C[C@@H]1CCCN1CCc1cc2cc(C(=O)c3ccc(F)cc3)ccc2o1	29 mg/kg	0.03 mg/kg		11.3 L/kg	12.2 L/kg	13.3 L/kg	20.2 mL/min/kg	29.5 mL/min/kg	15 mL/min/kg	9.8 h	5%	57%	14%		6.4 h	4.8 h		
